What all share (assay type): functional
Assay [1] deals with Pseudomonas aeruginosa. Put plainly: Antibacterial activity against Pseudomonas aeruginosa ATCC 27853 at 0.5 mg/mL after 24 hrs by agar-well diffusion method. As to conditions: ATCC 27853, 24 h, read-out: IZ. In a few lines:
(§1)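 Well diffusion on Mueller-Hinton agar seeded with 24 h old cultures. Test compounds dissolved in DMSO at 1, 0.5 and 0.25 mg/mL. 6 mm wells were punched with a sterile cork borer, test solutions added, and plates incubated 24 h at 37 °C.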

Assay [2] concerns Escherichia coli. The experiment in a line: Antibacterial activity against Escherichia coli ATCC 25922 at 0.25 mg/mL after 24 hrs by agar-well diffusion method. The note with it: ATCC 25922, 24 h, read-out: IZ. In a few lines: as §1
On the technique in general: In agar diffusion tests the substance spreads into inoculated agar from a disc or well.

Assay [3] deals with Escherichia coli. Put plainly: Antibacterial activity against Escherichia coli ATCC 25922 at 0.5 mg/mL after 24 hrs by agar-well diffusion method. As to conditions: ATCC 25922, 24 h, read-out: IZ. In a few lines: as §1
For assay [4], the system named is Staphylococcus aureus. The experiment in a line: Antibacterial activity against Staphylococcus aureus ATCC 25923 at 0.5 mg/mL after 24 hrs by agar-well diffusion method. The note with it: ATCC 25923, 24 h, read-out: IZ. In a few lines:
as §1

Assay [5] relates to Staphylococcus aureus. Put plainly: Antibacterial activity against Staphylococcus aureus ATCC 25923 at 0.25 mg/mL after 24 hrs by agar-well diffusion method. The note with it: ATCC 25923, 24 h, read-out: IZ. In a few lines:
as §1

For assay [6], the system named is Staphylococcus aureus. The experiment in a line: Antibacterial activity against Staphylococcus aureus ATCC 25923 at 1 mg/mL after 24 hrs by agar-well diffusion method. The note with it: ATCC 25923, 24 h, read-out: IZ. A digest of the protocol:
as §1

For assay [7], the system named is Escherichia coli. Put plainly: Antibacterial activity against Escherichia coli ATCC 25922 at 1 mg/mL after 24 hrs by agar-well diffusion method. As to conditions: ATCC 25922, 24 h, read-out: IZ. In a few lines:
as §1

In assay [8] the test system is Pseudomonas aeruginosa. The experiment in a line: Antibacterial activity against Pseudomonas aeruginosa ATCC 27853 at 1 mg/mL after 24 hrs by agar-well diffusion method. As to conditions: ATCC 27853, 24 h, read-out: IZ. A digest of the protocol:
as §1

The subject of assay [9] is Pseudomonas aeruginosa. The experiment in a line: Antibacterial activity against Pseudomonas aeruginosa ATCC 27853 at 0.25 mg/mL after 24 hrs by agar-well diffusion method. The note with it: ATCC 27853, 24 h, read-out: IZ. In a few lines:
as §1

Assay [10] has as its system Radical scavenging activity. Put plainly: Antioxidant activity assessed as DPPH free radical scavenging activity at 100 uM after 30 mins. In a few lines:
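Sample brought to 1 mL with MeOH and mixed with 3 mL fresh 0.1 mM DPPH. Kept 30 min in the dark, then absorbance read at 517 nm. A DPPH control without sample was included. Scavenging (%) = [(Abs control − Abs sample)/Abs control] × 100.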
In general terms: The DPPH test is a chemical assay of radical scavenging.

Assay [11] relates to Aspergillus flavus. The experiment in a line: Antifungal activity against Aspergillus flavus MTCC 3306 at 1 mg/mL after 72 hrs by agar-well diffusion method. The note with it: MTCC 3306, 72 h, read-out: DIZ. A digest of the protocol: (§2)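 Fungal spore suspensions made in normal saline were spread onto agar adjusted to pH 5.7, then dried 1 h at 37 °C. Wells were cut and loaded with test compounds in DMSO at different concentrations, with a DMSO control. Plates run in triplicate at 25 °C for 72 h. Read-out was inhibition zone diameter.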

Assay [12] is described as follows: Antifungal activity against Chrysosporium keratinophilum MTCC 2827 at 0.5 mg/mL after 72 hrs by agar-well diffusion method. A digest of the protocol:
as §2

Assay [13] has as its system Candida albicans. Put plainly: Antifungal activity against Candida albicans MTCC 3017 at 0.25 mg/mL after 72 hrs by agar-well diffusion method. As to conditions: MTCC 3017, 72 h, read-out: DIZ. A digest of the protocol: as §2
Assay [14] can be described thus: Antifungal activity against Chrysosporium keratinophilum MTCC 2827 at 0.25 mg/mL after 72 hrs by agar-well diffusion method. In a few lines:
as §2

Assay [15] relates to Aspergillus flavus. The experiment in a line: Antifungal activity against Aspergillus flavus MTCC 3306 at 0.25 mg/mL after 72 hrs by agar-well diffusion method. As to conditions: MTCC 3306, 72 h, read-out: DIZ. In a few lines: as §2
For assay [16], the system named is Candida albicans. Put plainly: Antifungal activity against Candida albicans MTCC 3017 at 0.5 mg/mL after 72 hrs by agar-well diffusion method. The note with it: MTCC 3017, 72 h, read-out: DIZ. In a few lines:
as §2

In assay [17] the test system is Aspergillus flavus. The experiment in a line: Antifungal activity against Aspergillus flavus MTCC 3306 at 0.5 mg/mL after 72 hrs by agar-well diffusion method. The note with it: MTCC 3306, 72 h, read-out: DIZ. A digest of the protocol: as §2
The nature of assay [18]: Antifungal activity against Chrysosporium keratinophilum MTCC 2827 at 1 mg/mL after 72 hrs by agar-well diffusion method. A digest of the protocol: as §2
The subject of assay [19] is Candida albicans. The experiment in a line: Antifungal activity against Candida albicans MTCC 3017 at 1 mg/mL after 72 hrs by agar-well diffusion method. The note with it: MTCC 3017, 72 h, read-out: DIZ. A digest of the protocol:
as §2

As for `CN[C@@H]1[C@H](O[C@H]2[C@H](O[C@H]3[C@H](O)[C@@H](O)[C@H](N=C(N)N)[C@@H](O)[C@@H]3N=C(N)N)O[C@@H](C)[C@]2(O)C=O)O[C@@H](CO)[C@H](O)[C@H]1O` [STREPTOMYCIN], the zone of inhibition at 500 µg/mL with Pseudomonas aeruginosa [1] came out at 13 mm; in the assay with Escherichia coli [3], 10 mm; in the assay on Staphylococcus aureus [4] it was 10 mm. In addition, the zone of inhibition at 250 µg/mL in the assay with Escherichia coli [2] came out at 8 mm; with Staphylococcus aureus [5] it was 9 mm; in the assay on Pseudomonas aeruginosa [9], 11 mm. In addition, the zone of inhibition at 1000 µg/mL was 15 mm with Staphylococcus aureus [6], 16 mm in the assay with Escherichia coli [7] and 16 mm in the assay on Pseudomonas aeruginosa [8].

Regarding `CCOC(=O)C1=C(C)NC(C)=C(C(=O)OCC)C1c1c[nH]nc1-c1ccc(Cl)cc1Cl`, the zone of inhibition at 500 µg/mL with Pseudomonas aeruginosa [1] was 9 mm; in the assay with Escherichia coli [3], 4 mm; in the assay with Staphylococcus aureus [4] it was 7 mm; in the assay with Candida albicans [16], 1 mm; with Aspergillus flavus [17], 2 mm. Besides, the Activity in assay [10] is 29.2%. The zone of inhibition at 1000 µg/mL in the assay with Aspergillus flavus [11] turned out to be 3 mm; in the assay on Staphylococcus aureus [6] it was 11 mm; with Escherichia coli [7], 6 mm; in the assay on Pseudomonas aeruginosa [8], 12 mm; with Candida albicans [19] it was 4 mm. For the same compound, the inhibition zone (IZ) in assay [12] is 2 mm; in assay [14], 1 mm; in assay [18], 4 mm. Moreover, the zone of inhibition at 250 µg/mL with Candida albicans [13] turned out to be 1 mm; in the assay on Escherichia coli [2], 2 mm; with Staphylococcus aureus [5] it was 5 mm; in the assay on Aspergillus flavus [15], 2 mm; in the assay with Pseudomonas aeruginosa [9], 7 mm.

On to `OC(Cn1cncn1)(Cn1cncn1)c1ccc(F)cc1F` [FLUCONAZOLE], for which the zone of inhibition at 1000 µg/mL in the assay on Aspergillus flavus [11] amounted to 13 mm; in the assay with Candida albicans [19], 22 mm. The inhibition zone (IZ) in assay [12] stood at 15 mm; in assay [14], 14 mm; in [18], 17 mm. Moreover, the zone of inhibition at 250 µg/mL in the assay with Candida albicans [13] turned out to be 20 mm; with Aspergillus flavus [15], 10 mm. Also, the zone of inhibition at 500 µg/mL with Candida albicans [16] was determined as 21 mm; in the assay with Aspergillus flavus [17] it was 11 mm.

For the compound `COC(=O)C1=C(C)NC(C)=C(C(=O)OC)C1c1c[nH]nc1-c1cc(Cl)sc1Cl`, the zone of inhibition at 500 µg/mL in the assay with Pseudomonas aeruginosa [1] came out at 3 mm; with Escherichia coli [3] it was 7 mm; in the assay on Staphylococcus aureus [4] it was 8 mm; with Candida albicans [16] it was 2 mm; with Aspergillus flavus [17] it was 2 mm. In assay [10], the Activity worked out at 30.3%. Also, the zone of inhibition at 1000 µg/mL in the assay with Aspergillus flavus [11] is 3 mm; in the assay on Staphylococcus aureus [6], 10 mm; with Escherichia coli [7], 10 mm; in the assay on Pseudomonas aeruginosa [8] it was 7 mm; in the assay on Candida albicans [19] it was 3 mm. Further, the results for the inhibition zone (IZ) in assay [12], in [14] and in assay [18] were 2 mm, 1 mm and 4 mm, respectively. For the same compound, the zone of inhibition at 250 µg/mL in the assay with Candida albicans [13] is 0 mm; in the assay on Escherichia coli [2], 5 mm; in the assay with Staphylococcus aureus [5], 4 mm; in the assay with Aspergillus flavus [15] it was 0 mm; with Pseudomonas aeruginosa [9], 1 mm.

As to `COC(=O)C1=C(C)NC(C)=C(C(=O)OC)C1c1c[nH]nc1-c1ccc(Cl)cc1`, the zone of inhibition at 500 µg/mL worked out at 7 mm in the assay on Pseudomonas aeruginosa [1]; 8 mm in the assay on Escherichia coli [3]; 6 mm in the assay with Staphylococcus aureus [4]; 1 mm with Candida albicans [16]; 3 mm in the assay with Aspergillus flavus [17]. The Activity in [10] is 29.4%. Further, the zone of inhibition at 1000 µg/mL in the assay on Aspergillus flavus [11] is 6 mm; with Staphylococcus aureus [6] it was 8 mm; in the assay with Escherichia coli [7], 10 mm; with Pseudomonas aeruginosa [8], 9 mm; in the assay with Candida albicans [19], 3 mm. Also, the figures for the inhibition zone (IZ) in assay [12], in [14] and in assay [18] were 4 mm, 2 mm and 5 mm, respectively. The zone of inhibition at 250 µg/mL with Candida albicans [13] is 0 mm; with Escherichia coli [2] it was 5 mm; in the assay on Staphylococcus aureus [5], 3 mm; in the assay with Aspergillus flavus [15], 1 mm; with Pseudomonas aeruginosa [9] it was 4 mm.

Regarding `Cc1cc(C(C)(C)C)c(O)c(C(C)(C)C)c1`, the Activity in assay [10] worked out at 72.4%.

Turning to `COC(=O)C1=C(C)NC(C)=C(C(=O)OC)C1c1c[nH]nc1-c1ccc(SC)cc1`, the zone of inhibition at 500 µg/mL in the assay on Pseudomonas aeruginosa [1] amounted to 4 mm; in the assay on Escherichia coli [3], 2 mm; in the assay with Staphylococcus aureus [4] it was 3 mm; with Candida albicans [16] it was 0 mm; in the assay with Aspergillus flavus [17], 0 mm. Also, in [10], the Activity worked out at 32.2%. Moreover, the zone of inhibition at 1000 µg/mL with Aspergillus flavus [11] was found to be 0 mm; in the assay on Staphylococcus aureus [6], 6 mm; in the assay on Escherichia coli [7], 4 mm; with Pseudomonas aeruginosa [8], 6 mm; with Candida albicans [19], 0 mm. Further, the inhibition zone (IZ) in assay [12], in assay [14] and in [18] was 0 mm each time. The zone of inhibition at 250 µg/mL is 0 mm with Candida albicans [13]; 1 mm in the assay with Escherichia coli [2]; 2 mm in the assay with Staphylococcus aureus [5]; 0 mm in the assay on Aspergillus flavus [15]; 3 mm with Pseudomonas aeruginosa [9].

For `COC(=O)C1=C(C)NC(C)=C(C(=O)OC)C1c1c[nH]nc1-c1ccc(OC)cc1`, the zone of inhibition at 500 µg/mL with Pseudomonas aeruginosa [1] came to 4 mm; with Escherichia coli [3] it was 4 mm; with Staphylococcus aureus [4] it was 4 mm; in the assay on Candida albicans [16] it was 0 mm; with Aspergillus flavus [17] it was 0 mm. For the same compound, in [10], the Activity came out at 30.2%. The zone of inhibition at 1000 µg/mL is 0 mm in the assay on Aspergillus flavus [11]; 6 mm in the assay with Staphylococcus aureus [6]; 7 mm in the assay on Escherichia coli [7]; 7 mm with Pseudomonas aeruginosa [8]; 0 mm in the assay on Candida albicans [19]. Besides, the inhibition zone (IZ) in assay [12], in assay [14] and in assay [18] was 0 mm throughout. The zone of inhibition at 250 µg/mL with Candida albicans [13] was determined as 0 mm; in the assay with Escherichia coli [2], 2 mm; in the assay with Staphylococcus aureus [5] it was 2 mm; in the assay on Aspergillus flavus [15] it was 0 mm; in the assay on Pseudomonas aeruginosa [9] it was 2 mm.

Regarding `COC(=O)C1=C(C)NC(C)=C(C(=O)OC)C1c1c[nH]nc1-c1ccc(Cl)cc1Cl`, the zone of inhibition at 500 µg/mL worked out at 4 mm with Pseudomonas aeruginosa [1]; 3 mm in the assay on Escherichia coli [3]; 3 mm with Staphylococcus aureus [4]; 0 mm in the assay on Candida albicans [16]; 2 mm in the assay with Aspergillus flavus [17]. Further, the Activity in assay [10] turned out to be 35.2%. Besides, the zone of inhibition at 1000 µg/mL amounted to 3 mm with Aspergillus flavus [11]; 6 mm with Staphylococcus aureus [6]; 6 mm in the assay on Escherichia coli [7]; 8 mm with Pseudomonas aeruginosa [8]; 3 mm in the assay on Candida albicans [19]. Moreover, the values for the inhibition zone (IZ) in assay [12], in assay [14] and in assay [18] were 1 mm, 0 mm and 5 mm, respectively. The zone of inhibition at 250 µg/mL in the assay on Candida albicans [13] was found to be 0 mm; in the assay on Escherichia coli [2] it was 2 mm; with Staphylococcus aureus [5], 2 mm; with Aspergillus flavus [15], 0 mm; in the assay with Pseudomonas aeruginosa [9], 2 mm.
